The values that follow come from ChEMBL document CHEMBL2176938, “Virtual screening and optimization yield low-nanomolar inhibitors of the tautomerase activity of Plasmodium falciparum macrophage migration inhibitory factor” (J Med Chem, 2012).

Structures are written as SMILES.

Usually Ki stands for the equilibrium dissociation constant of an inhibitor or competing ligand from its target. Usually IC50 stands for the concentration needed to halve the response being measured.

One experiment concerns the target T1, Macrophage migration inhibitory factor (Homo sapiens, UniProt P14174).
T1 sequence (P14174 whole entry): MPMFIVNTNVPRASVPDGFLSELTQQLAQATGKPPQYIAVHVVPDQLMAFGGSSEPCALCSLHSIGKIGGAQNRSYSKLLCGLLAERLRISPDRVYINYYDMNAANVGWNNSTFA
The experiment in a line: Inhibition of human MIF.
Conditions: not given; call rule not given here
Regarding `COc1cccc(Oc2cc(C)nc(N3CCOCC3)c2)c1`, the Ki result was “Not Active”.

The same experiment, now with this note: read-out: Ki.
In the case of `Cc1cc(Oc2cccc(O)c2)cc(-c2ccccc2)n1`, the Ki was 101 µM.
In the case of `COc1ccc(-c2cc(Oc3cc(C)cc(OC)c3)cc(C)n2)cc1`, the Ki was 270 µM.

The target of the next experiment is T2, Macrophage migration inhibitory factor homologue (Plasmodium falciparum (isolate 3D7), UniProt Q8I5C5).
T2 sequence (Q8I5C5 whole entry): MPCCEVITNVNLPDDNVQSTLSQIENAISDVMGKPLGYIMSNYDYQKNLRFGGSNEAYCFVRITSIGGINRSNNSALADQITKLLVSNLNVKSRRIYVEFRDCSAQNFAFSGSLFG
Nature of the experiment: Inhibition of recombinant Plasmodium falciparum MIF expressed in Escherichia coli BL21 (DE3) assessed as ketonization of enol form of 4-HPP substrate after 10 mins.
Conditions: not given
In short, it runs like this:
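PfMIF (75 nM trimer) in 25 mM potassium phosphate pH 7.4, preincubated 10 min with inhibitor at 1.5, 5 and 10 μM; DMSO vehicle 1% final. Started by adding enol 4-HPP (dissolved in absolute EtOH, stored −20°C) at varied concentrations. Enol-to-keto conversion read as fall in absorbance at 306 nm over 90 s; Ki values derived.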
On to `CC1(C)CC(=O)C=C(Nc2ccc(S(N)(=O)=O)cc2)C1`, for which the inhibition constant (Ki) entry is “Not Active”.
On the same count and under the same terms, in the case of `CNC(=O)c1cccc2cccc(Sc3ccccc3C(=O)O)c12` it was “Not Active”; in that of `CC(=O)c1ccc(-c2ccc(C(=O)N3CCC(C(N)=O)CC3)o2)cc1`, “Not Active”; in that of `O=C(NCc1ccc(F)cc1F)Nc1cnccc1C(F)(F)F`, “Not Active”.
For the compound `CN1C(=O)N[C@@H](c2ccccc2)C2=C1CN(c1cccc(C(=O)O)c1)C2=O`, the Ki entry is “Not Active”.
In the case of `COc1ccc(NC(=O)[C@H]2CCC(C)=C(C)[C@@H]2C(=O)O)c(N2CCOCC2)n1`, the Ki result is reported as “Not Active”.
For the compound `Oc1cccc(Oc2ccc(-c3cccc(O)c3)cc2)c1`, the Ki result is recorded as “Not Active”.
For `Oc1ccc(-c2ccc(Oc3cccc(O)c3)cc2)cc1`, the Ki result is reported as “Not Active”.
The same measure, in the same setting: to `Oc1cccc(Oc2ccc(-c3ccc(O)c(O)c3)cc2)c1` belongs “Not Active”; to `COc1ccc(-c2ccc(Oc3cccc(OC)c3)cc2)cc1`, “Not Active”; to `COc1cccc(Oc2ccc(-c3ccc(OC)c(OC)c3)cc2)c1`, “Not Active”.
Take `COc1ccc(-c2ccc(Oc3cccc(OC)c3)cn2)cc1`: the Ki entry is given as “Not Active”.
On to `COc1ccc(Oc2cc(C)nc(-c3ccccc3)n2)cc1`, for which the Ki result is given as “Not Active”.
In the case of `COc1ccc(-c2cc(Oc3cccc(OC)c3)ccn2)cc1`, the Ki entry is “Not Active”.
For the compound `Cc1cc(O)cc(Oc2ccnc(-c3ccc(O)cc3)c2)c1`, the Ki result is “Not Active”.
Regarding `COc1ccc(C(=O)c2oc3ccccc3c2NC(=O)C(C)C)cc1Cl`, the Ki result was “Not Active”.
For `CCc1ccc(CNc2ccc(S(N)(=O)=O)cc2)cc1`, the Ki result was “Not Active”.
Turning to `CCC[C@H](C(=O)Nc1ccc(F)c(F)c1F)c1ccccc1`, the inhibition constant Ki entry is “Not Active”.
As for `CCc1ccc([C@H]2C[C@H](c3cccc(C)c3)n3ncnc3N2)cc1`, the Ki result was “Not Active”.
Still for that read-out and setting: in the case of `O=C(O)c1ccccc1C(=O)N(Cc1cccnc1)Cc1ccc(Cl)cc1Cl` it was “Not Active”; in that of `O=C(O)c1ccccc1C(=O)Nc1ncccc1OCc1ccc(Cl)c(Cl)c1`, “Not Active”; in that of `O=C1C(=O)N(CNc2ccc3ccccc3c2)c2ccccc21`, “Not Active”.
As to `CC(=O)O[C@@H]1C[C@H]2C(C)(C)C(=O)C=C[C@]2(C)[C@H]2CC[C@@]3(C)[C@H](c4ccoc4)C(=O)[C@H]4O[C@]43[C@@]21C` [EPOXYAZADIRADIONE], the IC50 was 10 µM.

Staying with this experiment, now noted: read-out: Ki.
Take `NS(=O)(=O)c1ccc(NC2=CC(=O)C(=O)c3ccccc32)cc1`: the Ki came out at 99 µM.
Take `Oc1cccc(Oc2c(F)c(F)nc(N3CCOCC3)c2F)c1`: the Ki amounted to 8.6 µM.
Still for that read-out and setting: to `Oc1cccc(Oc2c(F)c(N3CCOCC3)nc(F)c2Cl)c1` belongs 15.5 µM; to `Oc1cccc(Oc2c(F)c(F)nc(N3CCCCC3)c2F)c1`, 28.6 µM.
For `Cc1cc(Oc2cccc(O)c2)nc(-c2ccccc2)n1`, the Ki is 19.3 µM.
Regarding `COc1ccc(-c2nnc3ccc(Oc4cccc(O)c4)nn23)cc1`, the Ki came to 122 µM.
With `Oc1cccc(Oc2ccnc(N3CCOCC3)c2)c1`, the Ki amounted to 43.4 µM.
For `COc1cccc(Oc2ccnc(N3CCOCC3)c2)c1`, the Ki was found to be 22.9 µM.
For the compound `Oc1cccc(Oc2ccc(-c3cccc(O)c3)nc2)c1`, the Ki turned out to be 6.9 µM.
Take `Oc1ccc(-c2ccc(Oc3cccc(O)c3)cn2)cc1`: the Ki was 67.6 µM.
As for `COc1cccc(Oc2ccc(-c3cccc(OC)c3)nc2)c1`, the Ki was 57.2 µM.
Same read-out and setting: to `N#Cc1cccc(Oc2ccc(-c3cccc(O)c3)nc2)c1` belongs 0.37 µM; to `COc1cc(OC)cc(Oc2ccnc(N3CCOCC3)c2)c1`, 122 µM.
Same read-out and setting: to `COc1cc(C)cc(Oc2ccnc(N3CCOCC3)c2)c1` belongs 5.6 µM; to `COc1cc(Cl)cc(Oc2ccnc(N3CCOCC3)c2)c1`, 2.6 µM.
As to `CCOc1cccc(Oc2ccnc(N3CCOCC3)c2)c1`, the Ki came out at 6.9 µM.
On the same count and under the same terms, to `CCOc1cccc(Oc2cc(C)nc(N3CCOCC3)c2)c1` belongs 7.2 µM; to `COc1cc(C)cc(Oc2cc(C)nc(N3CCOCC3)c2)c1`, 1.2 µM.
Regarding `Cc1cc(Oc2cccc(C#N)c2)cc(N2CCOCC2)n1`, the Ki was determined as 11.3 µM.
As to `COc1cccc(Oc2cc(C)nc(N3CCOCC3)c2)c1`, the Ki worked out at 0.043 µM.
In the case of `COc1cccc(Oc2cc(C)nc(-c3ccccc3)n2)c1`, the Ki was 5.5 µM.
As for `Cc1cc(Oc2ccc(O)cc2)nc(-c2ccccc2)n1`, the Ki turned out to be 93.3 µM.
The same measure, in the same setting: to `Cc1cc(Oc2cccc(C#N)c2)nc(-c2ccccc2)n1` belongs 1.6 µM; to `Cc1cc(Oc2cccc(O)c2)cc(-c2ccccc2)n1`, 0.039 µM; to `COc1cccc(Oc2cc(C)nc(-c3ccccc3)c2)c1`, 7.7 µM.
Same read-out and setting: to `Oc1ccc(-c2cc(Oc3cccc(O)c3)ccn2)cc1` belongs 3 µM; to `COc1ccc(-c2cc(Oc3cc(C)cc(OC)c3)ccn2)cc1`, 0.37 µM; to `COc1ccc(-c2cc(Oc3cc(C)cc(OC)c3)cc(C)n2)cc1`, 0.038 µM.
On to `O=C1N=C(Nc2cccc(O)c2)S/C1=C\c1cccc(O)c1`, for which the Ki was determined as 20.6 µM.
As to `NC(=O)CSC1=Nc2ccccc2C2=N[C@H](Cc3c[nH]c4ccccc34)C(=O)N12`, the Ki stood at 25.4 µM.
